Converted amounts (≈) assume the structure as drawn.
How the values were obtained:
Klebsiella sp. = assay: Antibacterial activity against Klebsiella spp. by broth microdilution method; format: functional
How it was run: (§1)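 MICs were determined by CLSI broth microdilution against clinical isolate panels that included aminoglycoside-resistant isolates. […] MIC90 was derived per group and not calculated when n was <10. Imipenem, ceftobiprole, ciprofloxacin and tigecycline MICs were also determined for the resistant isolates.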

Proteus mirabilis = assay: Antibacterial activity against Proteus mirabilis by broth microdilution method; format: functional; how it was run: as §1
Acinetobacter baumannii [1] = assay: Antibacterial activity against aminoglycoside-resistant Acinetobacter baumannii expressing […] by broth microdilution method; format: functional
How it was run: (§2)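 Clinical aminoglycoside-resistant isolates were each carrying a single aminoglycoside-modifying enzyme. […] MICs were determined by CLSI broth microdilution.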

Pseudomonas aeruginosa [2] = assay: Antibacterial activity against aminoglycoside-resistant Pseudomonas aeruginosa expressing AAC(6')-2 by broth microdilution method; format: functional; how it was run: as §2
Escherichia coli [3] = assay: Antibacterial activity against aminoglycoside-resistant Escherichia coli expressing ANT(6')-1 by broth microdilution method; format: functional; how it was run: as §2
Staphylococcus aureus [4] = assay: Antibacterial activity against aminoglycoside-resistant Staphylococcus aureus expressing APH(2'') + AAC(6') by broth microdilution method; format: functional
How it was run: (§3)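 MICs were measured by broth microdilution following CLSI guidance. The strains formed a 25-strain screening panel with diverse aminoglycoside resistance mechanisms. The panel included Gram-negative and S. aureus strains carrying key aminoglycoside-modifying enzymes, strains with altered permeability or efflux, and an armA ribosomal methyltransferase strain.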

Serratia sp. = assay: Antibacterial activity against Serratia spp. by broth microdilution method; format: functional; conditions: Serratia sp. (in: enterobacteria); how it was run: as §1
Enterobacter cloacae [5] = assay: Antibacterial activity against aminoglycoside-resistant Enterobacter cloacae expressing AAC(3)-2 by broth microdilution method; format: functional; how it was run: as §2
Citrobacter = assay: Antibacterial activity against Citrobacter spp. by broth microdilution method; format: functional; how it was run: as §1
Escherichia coli [6] = assay: Antibacterial activity against aminoglycoside-resistant Escherichia coli expressing AAC(3)-IVa by broth microdilution method
Pluralibacter gergoviae = assay: Antibacterial activity against aminoglycoside-resistant Enterobacter gergoviae expressing ANT(2'')-I by broth microdilution method
[7] = test system: Staphylococcus epidermidis; assay: Antibacterial activity against aminoglycoside-resistant Staphylococcus epidermidis expressing APH(2'') + AAC(6')-1 by broth microdilution method; format: functional; how it was run: as §2
Escherichia coli [8] = assay: Antibacterial activity against aminoglycoside-resistant Escherichia coli expressing AAC(3)-2 by broth microdilution method; format: functional; how it was run: as §2
Staphylococcus sp. = assay: Antibacterial activity against Staphylococcus spp. by broth microdilution method; format: functional; how it was run: as §1
Escherichia coli [9] = assay: Antibacterial activity against aminoglycoside-resistant Escherichia coli expressing AAC(3)-4 by broth microdilution method; format: functional; how it was run: as §2
Escherichia coli [10] = assay: Antibacterial activity against Escherichia coli by broth microdilution method; format: functional; how it was run: as §1
Klebsiella aerogenes = assay: Antibacterial activity against aminoglycoside-resistant Enterobacter aerogenes expressing AAC(6')-1 by broth microdilution method; format: functional; how it was run: as §2
Acinetobacter = assay: Antibacterial activity against aminoglycoside-resistant Acinetobacter spp. expressing APH(3')-6 by broth microdilution method; format: functional; how it was run: as §2
Staphylococcus aureus [11] = assay: microbe, parasite or virus in culture
[12] = test system: Staphylococcus epidermidis; assay: Antibacterial activity against aminoglycoside-resistant Staphylococcus epidermidis expressing ANT(4',4'')-2 by broth microdilution method; format: functional; how it was run: as §2
Enterobacter sp. = assay: Antibacterial activity against Enterobacter spp. by broth microdilution method; format: functional; how it was run: as §1
Citrobacter freundii = assay: Antibacterial activity against aminoglycoside-resistant Citrobacter freundii expressing AAC(3)-2 by broth microdilution method; format: functional; how it was run: as §2
[13] = test system: Staphylococcus epidermidis; assay: Antibacterial activity against aminoglycoside-resistant Staphylococcus epidermidis expressing APH(3')-3 by broth microdilution method; format: functional
Enterobacter cloacae [14] = assay: Antibacterial activity against aminoglycoside-resistant Enterobacter cloacae expressing ANT(2'')-I by broth microdilution method
Escherichia coli [15] = assay: Antibacterial activity against aminoglycoside-resistant Escherichia coli expressing AAC(6')-1 by broth microdilution method; format: functional; how it was run: as §2
Serratia marcescens [16] = assay: Antibacterial activity against aminoglycoside-resistant Serratia marcescens expressing ANT(2''), AAC(6') by broth microdilution method; format: functional; how it was run: as §3
Klebsiella oxytoca = assay: Antibacterial activity against aminoglycoside-resistant Klebsiella oxytoca expressing AAC(6')-1 by broth microdilution method; format: functional; how it was run: as §2
Escherichia coli [17] = assay: Antibacterial activity against aminoglycoside-resistant Escherichia coli expressing ANT(2'')-I by broth microdilution method
Staphylococcus aureus [18] = assay: Antibacterial activity against aminoglycoside-resistant Staphylococcus aureus expressing ANT(4',4'')-2 by broth microdilution method; format: functional; how it was run: as §2
Klebsiella pneumoniae [19] = assay: Antibacterial activity against aminoglycoside-resistant Klebsiella pneumoniae expressing AAC(3)-2 by broth microdilution method; format: functional; how it was run: as §2
Pseudomonas aeruginosa [20] = assay: Antibacterial activity against aminoglycoside-resistant Pseudomonas aeruginosa expressing ANT(2'')-1 by broth microdilution method; format: functional; how it was run: as §2
Klebsiella pneumoniae [21] = assay: Antibacterial activity against aminoglycoside-resistant Klebsiella pneumoniae expressing ANT(2'')-I by broth microdilution method
Acinetobacter baumannii [22] = assay: Antibacterial activity against Acinetobacter baumannii ATCC 19606 by broth microdilution method; format: functional; conditions: ATCC 19606 = CIP 70.34 = JCM 6841; how it was run: as §3
Pseudomonas aeruginosa [23] = assay: Antibacterial activity against wild type Pseudomonas aeruginosa expressing efflux pump by broth microdilution method; format: functional
How it was run: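 MIC was determined by CLSI broth microdilution, read in μg/ml. The strain came from a 25-strain screening panel with diverse aminoglycoside resistance mechanisms. The panel included strains with changes in permeability or efflux, key aminoglycoside-modifying enzymes and an armA methyltransferase strain.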

Pseudomonas aeruginosa [24] = assay: Antibacterial activity against Pseudomonas aeruginosa by broth microdilution method; format: functional; how it was run: as §1
Staphylococcus aureus [25] = assay: Antibacterial activity against aminoglycoside-resistant Staphylococcus aureus expressing APH(2'') + AAC(6')-1 by broth microdilution method; format: functional; how it was run: as §2
Klebsiella pneumoniae [26] = assay: Antibacterial activity against aminoglycoside-resistant Klebsiella pneumoniae expressing AAC(3)-1 by broth microdilution method; format: functional; how it was run: as §2
Escherichia coli [27] = assay: Antibacterial activity against Escherichia coli ATCC 25922 by broth microdilution method; format: functional; how it was run: as §3
Pseudomonas aeruginosa [28] = assay: Antibacterial activity against Pseudomonas aeruginosa ATCC 27853 by broth microdilution method; format: functional
Escherichia coli [29] = assay: Antibacterial activity against aminoglycoside-resistant Escherichia coli expressing APH(3')-1b by broth microdilution method
Acinetobacter baumannii [30] = assay: Antibacterial activity against aminoglycoside-resistant Acinetobacter baumannii expressing APH(3')-6 by broth microdilution method; format: functional; how it was run: as §2
Serratia marcescens [31] = assay: Antibacterial activity against aminoglycoside-resistant Serratia marcescens expressing AAC(6')-1 by broth microdilution method; format: functional; how it was run: as §2
Staphylococcus aureus [32] = assay: microbe, parasite or virus in culture; remark: listed apart in the source
Serratia marcescens [33] = assay: Antibacterial activity against aminoglycoside-resistant Serratia marcescens expressing ANT(2'')-I by broth microdilution method
Pseudomonas aeruginosa [34] = assay: Antibacterial activity against efflux pump deficient Pseudomonas aeruginosa by broth microdilution method; format: functional

Structure (SMILES): CN[C@@H]1[C@@H](O)[C@@H](O[C@@H]2[C@@H](O)[C@H](O[C@H]3OC(CNCCO)=CC[C@H]3N)[C@@H](N)C[C@H]2NC(=O)[C@@H](O)CCN)OC[C@]1(C)O [PLAZOMICIN]
- MIC50 (Klebsiella sp.): 0.5 µg/mL (≈ 0.844 µM)
- MIC90 (Klebsiella sp.): 1 µg/mL (≈ 1.69 µM)
- MIC50 (Proteus mirabilis): 4 µg/mL (≈ 6.75 µM)
- MIC90 (Proteus mirabilis): 8 µg/mL (≈ 13.5 µM)
- MIC (Acinetobacter baumannii [1]): 4 µg/mL (≈ 6.75 µM)
- MIC (Pseudomonas aeruginosa [2]): 6 µg/mL (≈ 10.1 µM)
- MIC (Escherichia coli [3]): 0.25 µg/mL (≈ 0.422 µM)
- MIC (Staphylococcus aureus [4]): 4 µg/mL
- MIC50 (Serratia sp.): 1 µg/mL (≈ 1.69 µM)
- MIC (Enterobacter cloacae [5]): 1 µg/mL (≈ 1.69 µM)
- MIC50 (Citrobacter): 0.5 µg/mL (≈ 0.844 µM)
- MIC (Escherichia coli [6]): 1 µg/mL (≈ 1.69 µM)
- MIC (Pluralibacter gergoviae): 1 µg/mL (≈ 1.69 µM)
- MIC [7]: 1 µg/mL
- MIC (Escherichia coli [8]): 1 µg/mL (≈ 1.69 µM)
- MIC50 (Staphylococcus sp.): 1 µg/mL (≈ 1.69 µM)
- MIC90 (Staphylococcus sp.): 2 µg/mL (≈ 3.37 µM)
- MIC (Escherichia coli [9]): 1 µg/mL (≈ 1.69 µM)
- MIC50 (Escherichia coli [10]): 1 µg/mL (≈ 1.69 µM)
- MIC90 (Escherichia coli [10]): 2 µg/mL (≈ 3.37 µM)
- MIC (Klebsiella aerogenes): 1 µg/mL (≈ 1.69 µM)
- MIC (Acinetobacter): 1 µg/mL (≈ 1.69 µM)
- MIC (Staphylococcus aureus [11]): 1 µg/mL (≈ 1.69 µM)
- MIC [12]: 1 µg/mL (≈ 1.69 µM)
- MIC50 (Enterobacter sp.): 0.5 µg/mL (≈ 0.844 µM)
- MIC90 (Enterobacter sp.): 1 µg/mL (≈ 1.69 µM)
- MIC (Citrobacter freundii): 1 µg/mL (≈ 1.69 µM)
- MIC [13]: 1 µg/mL (≈ 1.69 µM)
- MIC (Enterobacter cloacae [14]): 1 µg/mL (≈ 1.69 µM)
- MIC (Escherichia coli [15]): 1 µg/mL (≈ 1.69 µM)
- MIC (Serratia marcescens [16]): 2 µg/mL (≈ 3.37 µM)
- MIC (Klebsiella oxytoca): 1 µg/mL (≈ 1.69 µM)
- MIC (Escherichia coli [17]): 1 µg/mL (≈ 1.69 µM)
- MIC (Staphylococcus aureus [18]): 1 µg/mL (≈ 1.69 µM)
- MIC (Klebsiella pneumoniae [19]): 1 µg/mL (≈ 1.69 µM)
- MIC (Pseudomonas aeruginosa [20]): 3 µg/mL (≈ 5.06 µM)
- MIC (Klebsiella pneumoniae [21]): 1 µg/mL (≈ 1.69 µM)
- MIC (Acinetobacter baumannii [22]): 8 µg/mL (≈ 13.5 µM)
- MIC (Pseudomonas aeruginosa [23]): 4 µg/mL (≈ 6.75 µM)
- MIC50 (Pseudomonas aeruginosa [24]): 8 µg/mL (≈ 13.5 µM)
- MIC90 (Pseudomonas aeruginosa [24]): 64 µg/mL (≈ 108 µM)
- MIC (Staphylococcus aureus [25]): 1 µg/mL
- MIC (Klebsiella pneumoniae [26]): 1 µg/mL (≈ 1.69 µM)
- MIC (Escherichia coli [27]): 1 µg/mL (≈ 1.69 µM)
- MIC (Pseudomonas aeruginosa [28]): 2 µg/mL (≈ 3.37 µM)
- MIC (Escherichia coli [29]): 0.25 µg/mL (≈ 0.422 µM)
- MIC (Acinetobacter baumannii [30]): 3 µg/mL (≈ 5.06 µM)
- MIC (Serratia marcescens [31]): 1 µg/mL (≈ 1.69 µM)
- MIC (Staphylococcus aureus [32]): 0.5 µg/mL (≈ 0.844 µM)
- MIC (Serratia marcescens [33]): 1 µg/mL (≈ 1.69 µM)
- MIC (Pseudomonas aeruginosa [34]): 0.125 µg/mL (≈ 0.211 µM)

— ChEMBL document CHEMBL1687796, “Synthesis and spectrum of the neoglycoside ACHN-490” (2010)
